# An excerpt weighted towards active compounds, which were near 6.1% of everything screened.
# DAT uptake mod: modulates human dopamine transporter uptake under cocaine. 110,000 compounds, 1.3% hits. Q01959. AID 449768. LLC-PK1 hDAT cells, [14C]-dopamine uptake with cocaine IC80; actives deviate in either direction. B-score at 10 µM;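 active = Z score or B-score, a plate-position-corrected score, falls beyond the plate's 99.7% confidence bounds, in either direction; inactive = both scores lie inside the 99.7% bounds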
# Target sequence (Q01959 whole entry, looked up): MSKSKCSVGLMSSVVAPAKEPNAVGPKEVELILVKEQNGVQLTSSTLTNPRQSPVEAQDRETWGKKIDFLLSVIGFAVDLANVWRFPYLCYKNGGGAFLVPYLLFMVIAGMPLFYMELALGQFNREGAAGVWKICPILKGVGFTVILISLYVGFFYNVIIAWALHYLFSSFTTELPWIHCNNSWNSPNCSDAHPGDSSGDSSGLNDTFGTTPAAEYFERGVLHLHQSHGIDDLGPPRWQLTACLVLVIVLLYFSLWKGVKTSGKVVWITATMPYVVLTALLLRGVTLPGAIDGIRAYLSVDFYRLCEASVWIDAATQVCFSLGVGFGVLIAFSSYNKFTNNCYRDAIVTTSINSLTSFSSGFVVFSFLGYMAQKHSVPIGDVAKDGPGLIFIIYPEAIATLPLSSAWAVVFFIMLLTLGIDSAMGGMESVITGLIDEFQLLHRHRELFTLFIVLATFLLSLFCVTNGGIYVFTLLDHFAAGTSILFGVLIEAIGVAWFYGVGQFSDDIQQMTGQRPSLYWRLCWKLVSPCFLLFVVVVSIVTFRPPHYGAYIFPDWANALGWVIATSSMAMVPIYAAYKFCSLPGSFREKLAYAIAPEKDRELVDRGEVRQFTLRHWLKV
# Yeast life ext: yeast lifespan extension; S. cerevisiae growth with nicotinamide, OD615; deaD strain in restrictive glucose medium; inhibition of the nicotinamide effect, % at 10 µM; 130,000 compounds, 0.68% hits;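 active = inhibition above a set limit, placed 3 SD over the median of all compounds, cut at about 26% in these data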
#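 Buffer or medium: CSMM-D glucose medium, restrictive; test system: modified budding yeast, DeaD strain; compound: single dose 10 µM compound, 0.25% DMSO; schedule: culture preincubation 4 h, compound exposure 48 h, both 30 °C; detection: optical density (absorbance) at 615 nm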
# WT yeast gro inh: growth inhibition of WT yeast, mitochondrial fusion screen. inhibition, % at 10 µM. mitochondrial fusion phenotypic screen, WT strain. AID 1362. 190,000 compounds, 2.1% hits; in the data active = inhibition above about 58%; tested in S. cerevisiae
# Measles CPE: protection of cells from measles virus | 140,000 compounds, 1.5% hits | AID 841 | protection (pct of control), % at 4 µM | Measles virus-infected cells, CPE protection, absorbance; in the data active = protection mostly above about 24%, no sharp cut-off; inactive = mostly below about 26%
# Yeast growth inh: chemicals that inhibit yeast BB579 growth in restrictive medium (lifespan-shortening candidates); 140,000 compounds, 0.51% hits; S. cerevisiae BB579 growth, OD615, 48 h; AID 804; inhibition, % at 10 µM;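 active = inhibition above a set limit, 3 SD over the mean compound inhibition, cut at about 44% in these data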
#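 Detection: OD615 turbidity measurement; Material: Saccharomyces cerevisiae DeaD strain BB579, replicative lifespan model yeast; Timing: 48 h exposure, 30 °C; Doses: single 10 µM dose; Medium: CSMM-D restrictive synthetic medium containing dextrose (glucose); Controls: amphotericin B at 10 µg/mL as positive control.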
# RAM network inh: inhibitors of the yeast RAM network; S. cerevisiae dse1pr::URA3 reporter, 5-FOA growth OD615, 2 d; analog-sensitive cbk1-as2 kinase mutant strain; inhibition, % at 50 µM; 190,000 compounds, 1.8% hits; AID 868;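 active = inhibition above a set limit, 3 SD over mean compound inhibition, cut at about 8.4% in these data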;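 also: inhibition rescues growth on 5-FOA so higher OD means more RAM inhibition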
# Numbers stand for hits; 0 = inactive; - = no result shown.
SMILES,DAT uptake mod,Yeast life ext,WT yeast gro inh,Measles CPE,Yeast growth inh,RAM network inh
O=C(Nc1ccn(Cc2ccccc2F)n1)c1ccc(COc2ccccc2Cl)cc1,-,0,0,0,0,0
Cc1cccc(C)c1NC(=O)CN(C)CC(=O)Nc1ccccc1Br,0,0,66.0,0,0,0
O=C(CSc1ncnc2sc3c(c12)CCCC3)c1ccco1,0,0,0,45.9,0,0
COC(=O)c1cc2nc(-c3ccc(OC)cc3)cc(C(F)(F)F)n2n1,-2.2,0,0,0,0,0
Cc1c(C#N)c(N=CN(C)C)c(C(=O)c2ccc(Br)cc2)n1-c1ccc(Cl)cc1,0,0,61,0,0,0
CC1(C)CC(=O)c2c(O)c(-c3ccccc3)c(=O)n(-c3ccccc3)c2C1,-,0,0,0,0,0
CN(c1ccccc1)C1CCCCC1NS(=O)(=O)c1ccc(Cl)cc1 (stereo not given),-,36,65,0,0,0
O=C1c2ccccc2C(=O)N1CCCCSc1nnnn1-c1ccccc1,0,0,0,0,0,9.3
C=CCn1ncc(OC)c(Cl)c1=O,0,0,0,89.4,0,0
Cc1cccc(NC(=S)NN2CCN(C)CC2)c1,0,0,0,0,0,0
CCN(CC)C(=O)C1CC(=O)N(c2ccc(F)c(Cl)c2)C1 (stereo not given),0,0,59.1,0,0,0
CCOc1cc(CN2CCN(CCOCCO)CC2)ccc1OC,-2.7,0,0,0,0,0
O=C(c1ccccc1)[C@H]1[C@H](c2ccccc2)[C@@]2(N=C(c3ccccc3)OC2=O)C2c3ccccc3C=NN21 (stereo not given in full),0,0,0,0,0,0
COc1ccc(Br)cc1CN(C)C(C)C(=O)Nc1cccc(C(C)=O)c1 (stereo not given),-,-,0,-,-,0
CS(=O)(=O)c1nc(-c2ccccc2)c(-c2ccccc2)[nH]1,-,0,0,0,0,0
CN1CCN(C(=O)c2cc(COc3ccc(F)cc3Cl)on2)CC1c1ccccc1 (stereo not given),-,-,0,-,-,0
COc1ccc(C2Cc3ccccc3C(=O)O2)cc1 (stereo not given),-,0,0,0,0,0
COc1ccc(C2CC(c3ccccc3)=NN2C(=O)COC(=O)c2cccnc2Cl)cc1 (stereo not given),-,0,0,0,0,0
Cc1nn(Cc2ccc(Cl)cc2Cl)c(C)c1NC(=O)c1sc2ccccc2c1Cl,0,0,0,0,0,0
FC(F)(F)c1cc(-c2ccc3c(c2)OCO3)nc(NCc2ccco2)n1,0,0,0,66,0,0
CC(C)(CO)NCC(=O)Nc1cc(C(F)(F)F)cc(NC(=O)CNC(C)(C)CO)c1Cl,-,0,0,0,0,0
Cc1cc(-c2ccccc2)n[nH]1,-,-,0,-,-,0
CCCC1(CCC)NC(=O)N(CC(=O)Nc2cccc(OC)c2)C1=O,0,0,63.8,0,0,0
COc1ccc(N2CCN(CCNC(=O)c3ccc(NC(=O)C4CCCO4)cc3)CC2)cc1 (stereo not given),0,0,0,0,0,0
Cc1nc2ccc(-c3ccccc3)cc2o1,0.819,0,0,0,0,0
SMILES,DAT uptake mod,Yeast life ext,WT yeast gro inh,Measles CPE,Yeast growth inh,RAM network inh
COc1ccc(-c2nc(C#N)c(NCCCn3ccnc3)o2)cc1OC,0,0,0,0,0,0
COc1ccc(CNC(=O)c2cc(-c3ccccc3OC)on2)cc1,0,0,0,0,0,8.6
O=C(NNC(=O)c1ccccc1O)c1ccc(Cl)cc1,0,0,0,0,0,0
CC1CCc2ccccc2N1C(N)=Nc1ccccc1 (stereo not given),-,-,0,-,-,0
CCOc1cc(C(=O)NCCN2C(=O)S/C(=C\c3cccnc3)C2=O)cc(OCC)c1OCC,-,0,0,0,0,0
Cn1cc(Br)c(C(=O)Nc2nccs2)n1,-,0,0,32,0,0
CC(=O)c1ccc(N2CCN(C(=O)CCCc3nc4ccccc4s3)CC2)cc1,-,0,0,0,0,9.3

# Screening results (PubChem BioAssay)
